Experimental data from article PMC3234294 (Analytical chemistry, 2011).

Experiments:
[1] = QCM binding of antibodies to bare Au sensor surface; conditions: 1 μl of 1 μg/μl MAb spiked into 1 ml PBS
[2] = QCM binding of antibodies to MUA sensor surface; conditions: 1 μl of 1 μg/μl MAb spiked into 1 ml PBS
Outline: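 Au QCM electrodes, bare or modified by overnight SAM formation at 4 °C (MUA or peptide monolayers), rinsed with water and placed in 1 ml PBS. Therapeutic monoclonal antibodies (1 μg/μl stock) were spiked sequentially, 1 μl each, into the cuvette. Frequency change was recorded against time with a network/impedance analyzer.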

Rituxan = assay: QCM nonspecific binding of immobilized peptides to Rituxan
Outline: (§1)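 A CH-19 peptide monolayer was self-assembled on an Au QCM electrode overnight at 4 °C, rinsed, and held in PBS. The non-target therapeutic antibodies were spiked in sequentially into the same cuvette, each as 1 μl into 999 μl PBS (final 1 μg/ml). Label-free frequency shift (ΔF) was followed in real time with a network/impedance analyzer.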

Avastin = assay: QCM nonspecific binding of immobilized peptides to Avastin
Outline: as §1

[3] = EIS of CH-19 modified Au electrode before and after Herceptin; type: physicochemical; conditions: bare Au to CH-19 to binding with Herceptin; 0.01 Hz-100 kHz, 5 mV
Herceptin [4] = assay: QCM binding of immobilized HER2 mimotope-derived peptides to Herceptin; set-up: species or system humanized
Cetuximab = assay: QCM nonspecific binding of immobilized CH-19 to Cetuximab; conditions: CH-19 modified Au QCM electrode, PBS, final 1 μg/ml
Outline: as §1

[5] = CV of CH-19 modified Au electrode before and after Herceptin; type: physicochemical; conditions: upon surface deposition of CH-19 and Herceptin; 0.1 M NaClO4, 50 mV/s
Herceptin [6] = assay: CH-19 piezoimmunosensor analytical performance for Herceptin detection; set-up: species or system humanized
Herceptin [7] = conditions: previously reported; ref 16 (Jiang et al.); cited from earlier work
[8] = CH-19 modified Au QCM electrode, PBS, final 1 μg/ml
[9] = QCM, CV and EIS summarized, all four peptide designs

Avastin: therapeutic MAb, control drug
Binding to bare Au sensor surface, in words [1]: negligible | Binding to MUA sensor surface, in words [2]: appreciable

CGSGSGSQLGPYELWELSH [CH-19]
frequency shift (ΔF) with Rituxan (Rituxan; [8]): ~ 0 Hz | Nonspecific binding activity with Rituxan among peptide designs (Rituxan; [9]): lowest nonspecific binding activity | frequency shift (ΔF) with Avastin (Avastin; [8]): ~ 0 Hz | Nonspecific binding activity with Avastin among peptide designs (Avastin; [9]): lowest nonspecific binding activity | Nyquist plots (electron transfer resistance) [3]: enlarged step-by-step | Ka (affinity for Herceptin) (Herceptin [4]; CH-19 modified gold QCM electrode (Figure S3)): 7.96e+08 M⁻¹ | Buffering effects on Herceptin/CH-19 interaction (Herceptin [4]; Herceptin lowered 10 fold to 0.1 μg/ml, H2O, PBS or HBS-EP): similar | Overall binding capacity with Herceptin among peptide designs (Herceptin [4]; [9]): highest binding capacity with Herceptin | Herceptin bound to the CH-19 modified gold QCM electrode (mass) (Herceptin [4]; estimated by Sauerbrey's equation, ΔF of 1 Hz about 1 ng, PBS, 1 μg/ml Herceptin): ~ 225 ng | frequency change (ΔF) with free Herceptin (Herceptin [4]; simple buffer (1 ml HBS-EP), 1 μl Herceptin stock 1 μg/μl, no serum): ~ 275 Hz | frequency shift (ΔF) with Cetuximab (Cetuximab): ~ 0 Hz | redox peaks of Fe(CN)6 probe [5]: gradually disappeared | sensitivity (Herceptin [6]; PBS buffer): 0.52 Hz · ml/ng | time to detection of Herceptin, in words (Herceptin [6]; PBS buffer, frequency change vs time): within minutes | detection limit (Herceptin [6]; PBS buffer, S/N = 3, N ~ 1.85 Hz): 10.70 ng/mL | detection limit (Herceptin [6]; in simple buffers and in human serum samples (Table S3)): 0.038 nM | detection limit (Herceptin [6]; piezoimmunosensor assay, standard curve in HBS-EP buffer): 0.038 nM

GPYELWELSH
specific binding activities to Herceptin, in words (Herceptin [7]): exhibited specific binding activities to Herceptin

QLGPYELWELSH
specific binding activities to Herceptin, in words (Herceptin [7]): exhibited specific binding activities to Herceptin

Rituxan: therapeutic MAb, control drug
Binding to bare Au sensor surface, in words [1]: negligible | Binding to MUA sensor surface, in words [2]: appreciable
